Experimental data reported in ChEMBL document CHEMBL1129428 (J Med Chem, 1996).

Columns and labels:
[1] = system: Mus musculus; test: Compound was tested for toxicity after intraperitoneal injection into mice by using toxicity screen test after 4 hr; type: organism-based; conditions: in vivo, ip
Summary of the method: (§1)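 Mice injected intraperitoneally at 30, 100 and 300 mg/kg and examined 0.5 and 4 h afterwards. Each entry is the minimum dose giving activity (MES protection, scPTZ protection, or rotorod failure for neurotoxicity) in half or more of the mice. Activity is called absent if nothing occurs at 300 mg/kg.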

[2] = system: Rattus norvegicus; test: Compound was tested for anticonvulsant activity after Oral Administration into Rats by using MES screen test after 1h,dose 12.5 mg/kg; number of rats out of four which were protected; type: functional
Summary of the method: (§2)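 Rats received the compound orally. […] Rats were tested in the MES screen at 0.25, 0.5, 1, 2 and 4 h. Each value is the number of rats protected out of 4. The test followed NINDS procedures.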

[3] = system: Mus musculus; test: Anticonvulsant activity after intraperitoneal injection into mice by using scPTZ screen after 0.5 hr; type: functional
[4] = system: Rattus norvegicus; test: Compound was tested for anticonvulsant activity after Oral Administration into Rats by using MES screen test after 2h,dose 12.5 mg/kg; number of rats out of four which were protected; type: functional; summary of the method: as §2
[5] = system: Rattus norvegicus; test: Compound was tested for anticonvulsant activity after Oral Administration into Rats by using MES screen test after 0.25h,dose 12.5 mg/kg; number of rats out of four which were protected; type: functional; summary of the method: as §2
[6] = system: Rattus norvegicus; test: Anticonvulsant activity after oral administration into rats; type: functional; set-up: concentration or dose not given beside the values
[7] = system: Mus musculus; test: Anticonvulsant activity after intraperitoneal injection into mice by using MES screen test after 0.5 hr; type: functional
[8] = system: Mus musculus; test: Anticonvulsant activity after intraperitoneal injection into mice measured in a maximal electroshock scree (MES) screen; type: functional
[9] = system: Rattus norvegicus; test: Compound was tested for anticonvulsant activity after Oral Administration into Rats by using MES screen test after 4h,dose 12.5 mg/kg; number of rats out of four which were protected; type: functional; summary of the method: as §2
[10] = system: Mus musculus; test: Toxicity after intraperitoneal injection into mice by using toxicity screen test after 0.5 hr; type: organism-based; conditions: in vivo, ip; summary of the method: as §1
[11] = system: Rattus norvegicus; test: Compound was tested for anticonvulsant activity after Oral Administration into Rats by using MES screen test after 0.25h,dose 12.5 mg/kg; No activity was demonstarted; type: functional, organism-based; set-up: dose 12.5 mg/kg; summary of the method: as §2
[12] = system: Mus musculus; test: Anticonvulsant activity after intraperitoneal injection into mice by using scPTZ screen test after 4 hr; type: functional
[13] = system: Rattus norvegicus; test: Compound was tested for anticonvulsant activity after Oral Administration into Rats by using MES screen test after 0.5h,dose 50 mg/kg; number of rats out of four which were protected; type: functional; summary of the method: as §2
[14] = system: Rattus norvegicus; test: Compound was tested for anticonvulsant activity after Oral Administration into Rats by using MES screen test after 4h,dose 50 mg/kg; number of rats out of four which were protected; type: functional; summary of the method: as §2
[15] = system: Rattus norvegicus; test: Compound was tested for anticonvulsant activity after Oral Administration into Rats by using MES screen test after 0.25h,dose 50 mg/kg; number of rats out of four which were protected; type: functional; summary of the method: as §2
[16] = system: Rattus norvegicus; test: Compound was tested for anticonvulsant activity after Oral Administration into Rats by using MES screen test after 1h,dose 50 mg/kg; number of rats out of four which were protected; type: functional; summary of the method: as §2
[17] = system: Rattus norvegicus; test: Compound was tested for anticonvulsant activity after Oral Administration into Rats by using MES screen test after 2h,dose 50 mg/kg; number of rats out of four which were protected; type: functional; summary of the method: as §2
[18] = system: Mus musculus; test: Compound was tested for anticonvulsant activity after intraperitoneal injection into mice by using scPTZ screen test after 1 hr; type: functional; conditions: ip
Summary of the method: (§3)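 Quantitative intraperitoneal mouse testing in the MES, scPTZ or rotorod neurotoxicity screens at the peak time given for each compound (0.25–2 h). ED50 or TD50 reported in mg/kg with 95% CI and slope (SE).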

[19] = system: Mus musculus; test: Compound was tested for anticonvulsant activity after intraperitoneal injection into mice by using MES screen test after 1 hr; type: functional; conditions: ip; summary of the method: as §3
[20] = Compound was tested for toxicity after intraperitoneal injection into mice by using neurotoxicity screen test after 2 hr; type: organism-based; conditions: mouse, in vivo, ip; summary of the method: as §3
[21] = system: Rattus norvegicus; test: Compound was tested for anticonvulsant activity after Oral Administration into rat by using MES screen test after 4 hr; type: functional
Summary of the method: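 Rats dosed orally, typically at 50 mg/kg first, then mostly 12.5 mg/kg (some compounds at 30 mg/kg), and tested by maximal electroshock. Four rats per compound, scored at 0.25, 0.5, 1, 2 and 4 h as the number of rats protected out of 4.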

[22] = system: Rattus norvegicus; test: Compound was tested for anticonvulsant activity after Oral Administration into Rats by using MES screen test after 0.5h,dose 12.5 mg/kg; No activity was demonstarted; type: functional, organism-based; set-up: dose 12.5 mg/kg; summary of the method: as §2
[23] = system: Rattus norvegicus; test: Compound was tested for anticonvulsant activity after Oral Administration into Rats by using MES screen test after 1h,dose 12.5 mg/kg; No activity was demonstarted; type: functional, organism-based; set-up: dose 12.5 mg/kg; summary of the method: as §2

CC/C(=N/NC(N)=O)c1ccccc1Oc1ccc(Br)cc1
Dose [1]: 300 mg/kg

Cc1cc(Oc2ccc(/C=N/NC(N)=O)cc2)ccc1Cl
Activity [2]: 4 | Dose [3]: 300 mg/kg | Activity [4]: 4 | Activity [5]: 1 | Activity [6]: 4 | Dose [7]: 30 mg/kg | Dose [8]: 30 mg/kg | Dose [1]: 100 mg/kg | Activity [9]: 4 | Dose [10]: 300 mg/kg

Cc1cc(Cl)ccc1Oc1ccc(/C=N/NC(N)=O)cc1
Activity [2]: 4 | Dose [3]: 30 mg/kg | Activity [4]: 4 | Activity [11]: No activity | Activity [6]: 3 | Dose [7]: 30 mg/kg | Dose [12]: 30 mg/kg | Dose [8]: 30 mg/kg | Dose [1]: 100 mg/kg | Activity [9]: 4 | Dose [10]: 300 mg/kg

NC(=O)C(=O)N/N=C/c1ccc(Oc2ccc(F)cc2)cc1
Dose [1]: 300 mg/kg | Dose [10]: 300 mg/kg

N#Cc1ccc(Oc2ccc(/C=N\NC(N)=O)cc2)cc1
Activity [2]: 4 | Dose [3]: 30 mg/kg | Activity [4]: 4 | Activity [5]: 2 | Activity [6]: 4 | Dose [7]: 30 mg/kg | Dose [12]: 30 mg/kg | Dose [8]: 30 mg/kg | Dose [1]: 100 mg/kg | Activity [9]: 4 | Dose [10]: 300 mg/kg

NC(=O)N/N=C/c1ccc(Oc2ccccc2Cl)cc1
Activity [13]: 4 | Dose [3]: 100 mg/kg | Activity [14]: 4 | Activity [15]: 3 | Activity [16]: 4 | Activity [17]: 4 | Dose [7]: 30 mg/kg | Dose [12]: 300 mg/kg | Dose [8]: 30 mg/kg | Dose [10]: 300 mg/kg

NC(=O)N/N=C\c1ccc(Oc2cccc(F)c2F)cc1
Activity [2]: 4 | Dose [3]: 300 mg/kg | ED50 [18]: > 350 mg/kg | Activity [4]: 4 | ED50 [19]: 45.8 mg/kg | Activity [11]: No activity | Activity [6]: 3 | Dose [7]: 100 mg/kg | Dose [8]: 100 mg/kg | TD50 at 2 h [20]: 293 mg/kg | ED50 [21]: 6.15 mg/kg | Activity [9]: 4

O=CN/N=C/c1ccc(Oc2ccc(F)cc2)cc1
Dose [7]: 300 mg/kg | Dose [12]: 300 mg/kg | Dose [8]: 300 mg/kg | Dose [1]: 300 mg/kg

NC(=O)N/N=C/c1ccc(Oc2ccc3ccccc3c2)cc1
Activity [2]: 3 | Activity [22]: No activity | Activity [4]: 4 | Activity [5]: 1 | Dose [7]: 100 mg/kg | Dose [12]: 300 mg/kg | Dose [8]: 100 mg/kg | Activity [9]: 4

CC/C(=N/NC(N)=O)c1ccccc1Oc1ccc(Cl)cc1
Dose [7]: 300 mg/kg | Dose [8]: 300 mg/kg

N=C(S)N/N=C/c1ccc(Sc2ccc(F)cc2)cc1
Activity [2]: 2 | Dose [3]: 100 mg/kg | Activity [4]: 1 | Activity [11]: No activity | Activity [6]: 1 | Dose [7]: 100 mg/kg | Dose [12]: 100 mg/kg | Dose [8]: 100 mg/kg | Dose [1]: 100 mg/kg | Activity [9]: 1

Cc1cc(Oc2ccc(/C=N/NC(N)=O)cc2)ccc1F
Activity [2]: 4 | Activity [4]: 4 | Activity [5]: 2 | Activity [6]: 4 | Dose [7]: 30 mg/kg | Dose [8]: 30 mg/kg | Activity [9]: 4 | Dose [10]: 300 mg/kg

NC(=O)N/N=C\c1ccc(Oc2cccc(F)c2)cc1
Activity [13]: 4 | Dose [3]: 100 mg/kg | Activity [14]: 4 | Activity [15]: 4 | Activity [16]: 4 | Activity [17]: 4 | Dose [7]: 30 mg/kg | Dose [8]: 300 mg/kg | Dose [1]: 300 mg/kg | Dose [10]: 300 mg/kg

CCCCCCCOc1ccc(Oc2ccc(/C=N/NC(N)=O)cc2)cc1
Dose [10]: 300 mg/kg

C/C(=N/NC(N)=O)c1ccccc1Oc1ccccc1
Dose [3]: 300 mg/kg | Dose [7]: 300 mg/kg | Dose [10]: 300 mg/kg

CCCc1ccccc1Oc1ccc(/C=N/NC(N)=O)cc1
Activity [2]: 4 | Activity [4]: 4 | Activity [5]: 3 | Activity [6]: 3 | Dose [7]: 100 mg/kg | Dose [8]: 30 mg/kg | Activity [9]: 4 | Dose [10]: 300 mg/kg

C/C(=N/NC(N)=O)c1ccccc1Oc1ccc(Br)cc1
Dose [10]: 300 mg/kg

C/C(=N/NC(N)=O)c1ccccc1Oc1ccc(Cl)cc1
Dose [3]: 300 mg/kg | Dose [7]: 300 mg/kg | Dose [12]: 300 mg/kg | Dose [8]: 300 mg/kg | Dose [1]: 300 mg/kg | Dose [10]: 300 mg/kg

NC(=O)N/N=C/c1ccc(Oc2ccc(I)cc2)cc1
Activity [13]: 4 | Dose [3]: 100 mg/kg | Activity [14]: 4 | Activity [15]: 3 | Activity [16]: 4 | Activity [17]: 4 | Dose [7]: 30 mg/kg | Dose [12]: 300 mg/kg | Dose [8]: 30 mg/kg | Dose [1]: 100 mg/kg | Dose [10]: 300 mg/kg

N=C(S)N/N=C/c1ccc(Oc2ccc(F)cc2)cc1
Activity [2]: 2 | Dose [3]: 30 mg/kg | Activity [4]: 3 | Activity [11]: No activity | Activity [6]: 2 | Dose [7]: 30 mg/kg | Dose [12]: 30 mg/kg | Dose [8]: 30 mg/kg | Dose [1]: 30 mg/kg | Activity [9]: 1 | Dose [10]: 100 mg/kg

Cc1ccc(Oc2ccc(/C=N/NC(N)=O)cc2)cc1C
Activity [2]: 4 | Dose [3]: 300 mg/kg | Activity [4]: 4 | Activity [11]: No activity | Activity [6]: 2 | Dose [7]: 100 mg/kg | Dose [8]: 30 mg/kg | Dose [1]: 300 mg/kg | Activity [9]: 4

NC(=O)N/N=C/c1ccc(Oc2ccc(Cl)cc2)cc1
Activity [13]: 4 | Dose [3]: 30 mg/kg | Activity [14]: 4 | Activity [15]: 4 | Activity [16]: 4 | Activity [17]: 4 | Dose [7]: 30 mg/kg | Dose [8]: 30 mg/kg | Dose [1]: 30 mg/kg | Dose [10]: 300 mg/kg

NC(=O)N/N=C/c1ccc(Oc2ccc(F)cc2Br)cc1
Activity [13]: 4 | Dose [3]: 300 mg/kg | Activity [14]: 4 | Activity [15]: 4 | Activity [16]: 4 | Activity [17]: 4 | Dose [7]: 100 mg/kg | Dose [8]: 100 mg/kg | Dose [1]: 300 mg/kg | Dose [10]: 300 mg/kg

NC(=O)N/N=C/c1ccc(Oc2ccc(F)cc2F)cc1
Activity [13]: 4 | Dose [3]: 100 mg/kg | Activity [14]: 4 | Activity [15]: 3 | Activity [16]: 4 | Activity [17]: 4 | Dose [7]: 30 mg/kg | Dose [8]: 30 mg/kg

C/C(=N/NC(N)=O)c1ccc(Sc2ccc(C)cc2)cc1
Dose [3]: 100 mg/kg | Activity [22]: No activity | Activity [4]: 3 | Activity [23]: No activity | Activity [11]: No activity | Dose [7]: 100 mg/kg | Dose [8]: 100 mg/kg | Activity [9]: 4

Cc1cc(I)ccc1Oc1ccc(/C=N/NC(N)=O)cc1
Activity [2]: 4 | Activity [4]: 4 | Activity [5]: 2 | Activity [6]: 4 | Dose [7]: 30 mg/kg | Dose [8]: 30 mg/kg | Dose [1]: 100 mg/kg | Activity [9]: 4 | Dose [10]: 300 mg/kg

NC(=O)N/N=C\c1ccc(S(=O)(=O)c2ccccc2)cc1
Dose [8]: 300 mg/kg

CCCCCCCCc1ccc(Oc2ccc(/C=N/NC(N)=O)cc2)cc1
Dose [8]: 300 mg/kg

CCCCc1ccc(Oc2ccc(/C=N/NC(N)=O)cc2)cc1
Activity [22]: No activity | Activity [4]: 1 | Activity [23]: No activity | Activity [11]: No activity | Dose [7]: 300 mg/kg | Dose [8]: 100 mg/kg | Dose [1]: 300 mg/kg | Activity [9]: 2
